# System: Mus musculus
# Test: Antidiabetic activity in insulin-resistant db/db mouse assessed as reduction of fed blood glucose level at 100 mg/kg, po measured at 8 hrs relative to vehicle-treated control
# Assay type: functional
# Design: scale not given: the % may be the effect or the level left
# Settings: not given
row,SMILES,Activity [%]
1,CC#C[C@H]1CN(S(=O)(=O)c2ccc(N)nc2)CCN1c1ccc(C(O)(C(F)(F)F)C(F)(F)F)cc1,56

# System: not listed separately
# Test: Intrinsic clearance in rat liver microsomes at 1 uM after 30 mins in presence of NADPH
# Assay type: ADME
# Settings: read-out: CLH
row,SMILES,microsomal CLint at 1 µM [µL/min/mg]
1,Nc1csc(S(=O)(=O)N2CCN(c3ccc(C(O)(C(F)(F)F)C(F)(F)F)cc3)CC2)c1,90
2,C[C@H]1COCCN1C[C@H]1CN(S(=O)(=O)c2cccs2)CCN1c1ccc(C(C)(O)C(F)(F)F)cc1 (mixture of isomers),> 399
3,CC(O)(c1ccc(N2CCN(S(=O)(=O)c3cccs3)C[C@@H]2CN2C3CCC2COC3)cc1)C(F)(F)F (mixture of isomers),> 399
4,CC(O)(c1ccc(N2CCN(S(=O)(=O)c3cccs3)C[C@@H]2CN2[C@H]3COC[C@H]2[C@@H](O)C3)cc1)C(F)(F)F (mixture of isomers),141
5,CC(O)(c1ccc(N2CCN(S(=O)(=O)c3cccs3)C[C@@H]2CN2CC3(COC3)C2)cc1)C(F)(F)F (mixture of isomers),120
6,Nc1cccc(S(=O)(=O)N2CCN(c3ccc(C(O)(C(F)(F)F)C(F)(F)F)cc3)CC2)c1,59

# Target: T1, Glucokinase regulatory protein (Homo sapiens, UniProt Q14397)
# T1 sequence (Q14397 whole entry): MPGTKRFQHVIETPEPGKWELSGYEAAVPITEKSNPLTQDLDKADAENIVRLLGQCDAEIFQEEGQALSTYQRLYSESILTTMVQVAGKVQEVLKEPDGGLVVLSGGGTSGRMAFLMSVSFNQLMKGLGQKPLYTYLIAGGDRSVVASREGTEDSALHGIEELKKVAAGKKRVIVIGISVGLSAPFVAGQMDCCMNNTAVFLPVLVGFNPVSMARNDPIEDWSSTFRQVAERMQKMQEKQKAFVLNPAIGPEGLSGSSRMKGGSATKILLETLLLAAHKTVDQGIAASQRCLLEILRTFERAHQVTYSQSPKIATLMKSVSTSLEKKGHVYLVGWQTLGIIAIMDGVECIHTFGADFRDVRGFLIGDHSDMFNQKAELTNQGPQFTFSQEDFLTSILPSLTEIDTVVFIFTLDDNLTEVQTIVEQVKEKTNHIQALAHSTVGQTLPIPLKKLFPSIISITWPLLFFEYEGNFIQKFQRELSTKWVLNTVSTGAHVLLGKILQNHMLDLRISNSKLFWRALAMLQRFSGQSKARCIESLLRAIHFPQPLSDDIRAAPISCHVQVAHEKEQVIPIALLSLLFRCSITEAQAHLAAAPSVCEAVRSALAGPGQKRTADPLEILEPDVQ
# Test: Inhibition of fluorescein-labeled human GK interaction with biotin-labeled human GKRP incubated for 20 mins prior to addition of fluorescein-labeled GK measured after 2 to 4 hrs by Alpha Screen assay
# Settings: not given
row,SMILES,IC50 [nM]
1,Nc1csc(S(=O)(=O)N2CCN(c3ccc(C(O)(C(F)(F)F)C(F)(F)F)cc3)CC2)c1,324
2,C[C@H]1COCCN1C[C@H]1CN(S(=O)(=O)c2cccs2)CCN1c1ccc(C(C)(O)C(F)(F)F)cc1 (mixture of isomers),7
3,CC(O)(c1ccc(N2CCN(S(=O)(=O)c3cccs3)C[C@@H]2CN2C3CCC2COC3)cc1)C(F)(F)F (mixture of isomers),2
4,CC(O)(c1ccc(N2CCN(S(=O)(=O)c3cccs3)C[C@@H]2CN2[C@H]3COC[C@H]2[C@@H](O)C3)cc1)C(F)(F)F (mixture of isomers),26
5,CC(O)(c1ccc(N2CCN(S(=O)(=O)c3cccs3)C[C@@H]2CN2CC3(COC3)C2)cc1)C(F)(F)F (mixture of isomers),524
6,Nc1cccc(S(=O)(=O)N2CCN(c3ccc(C(O)(C(F)(F)F)C(F)(F)F)cc3)CC2)c1,645

# System: not listed separately
# Test: Volume of distribution at steady state in rat at 2 mg/kg, iv
# Assay type: ADME, organism-based
# Design: dose 2 mg/kg, route intravenous
# Settings: in vivo, read-out: Vdss
# Method in brief: (§1)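 Intravenous PK at 2 mg/kg in 100% DMSO; steady-state volume of distribution derived from plasma profile.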
row,SMILES,Vd [L/kg]
1,CC#C[C@H]1CN(S(=O)(=O)c2ccc(N)nc2)CCN1c1ccc(C(O)(C(F)(F)F)C(F)(F)F)cc1,3.6

# Target: T2, Glucokinase regulatory protein (Mus musculus, UniProt Q91X44)
# T2 sequence (Q91X44 whole entry): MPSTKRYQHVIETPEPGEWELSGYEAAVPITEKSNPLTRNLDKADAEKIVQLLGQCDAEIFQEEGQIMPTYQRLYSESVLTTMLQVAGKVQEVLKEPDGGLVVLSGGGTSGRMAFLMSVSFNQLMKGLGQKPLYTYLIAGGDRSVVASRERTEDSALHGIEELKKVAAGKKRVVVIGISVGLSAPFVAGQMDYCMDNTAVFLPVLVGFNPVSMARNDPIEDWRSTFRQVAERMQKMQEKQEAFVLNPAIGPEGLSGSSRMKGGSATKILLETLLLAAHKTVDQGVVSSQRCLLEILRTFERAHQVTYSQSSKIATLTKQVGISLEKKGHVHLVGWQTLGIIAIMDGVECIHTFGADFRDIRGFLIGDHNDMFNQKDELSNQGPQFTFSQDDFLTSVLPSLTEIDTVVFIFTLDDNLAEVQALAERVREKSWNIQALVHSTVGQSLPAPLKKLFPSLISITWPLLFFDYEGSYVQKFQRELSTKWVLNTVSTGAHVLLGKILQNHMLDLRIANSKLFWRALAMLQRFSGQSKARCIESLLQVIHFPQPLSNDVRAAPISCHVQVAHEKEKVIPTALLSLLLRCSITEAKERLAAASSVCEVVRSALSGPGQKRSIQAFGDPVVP
# Test: Induction of GK translocation from nucleus to cytoplasm of mouse hepatocytes preincubated for 20 mins followed by glucose challenge measured after 40 mins by Hoechst 33342 staining-based assay
# Assay type: cell-based, Hepatocyte
# Settings: not given
row,SMILES,EC50 [nM]
1,Nc1csc(S(=O)(=O)N2CCN(c3ccc(C(O)(C(F)(F)F)C(F)(F)F)cc3)CC2)c1,> 12500
2,C[C@H]1COCCN1C[C@H]1CN(S(=O)(=O)c2cccs2)CCN1c1ccc(C(C)(O)C(F)(F)F)cc1 (mixture of isomers),820
3,CC(O)(c1ccc(N2CCN(S(=O)(=O)c3cccs3)C[C@@H]2CN2C3CCC2COC3)cc1)C(F)(F)F (mixture of isomers),239
4,CC(O)(c1ccc(N2CCN(S(=O)(=O)c3cccs3)C[C@@H]2CN2[C@H]3COC[C@H]2[C@@H](O)C3)cc1)C(F)(F)F (mixture of isomers),1290
5,CC(O)(c1ccc(N2CCN(S(=O)(=O)c3cccs3)C[C@@H]2CN2CC3(COC3)C2)cc1)C(F)(F)F (mixture of isomers),> 12500
6,Nc1cccc(S(=O)(=O)N2CCN(c3ccc(C(O)(C(F)(F)F)C(F)(F)F)cc3)CC2)c1,> 12500

# System: Mus musculus
# Test: Antidiabetic activity in insulin-resistant db/db mouse assessed as reduction of fed blood glucose level at 30 mg/kg, po measured at 6 hrs relative to vehicle-treated control
# Assay type: functional
# Design: scale not given: the % may be the effect or the level left
# Settings: not given
row,SMILES,Activity [%]
1,CC#C[C@H]1CN(S(=O)(=O)c2ccc(N)nc2)CCN1c1ccc(C(O)(C(F)(F)F)C(F)(F)F)cc1,47

# System: not listed separately
# Test: Oral bioavailability in rat at 10 mg/kg
# Assay type: ADME, organism-based
# Settings: in vivo
row,SMILES,bioavailability [%]
1,CC#C[C@H]1CN(S(=O)(=O)c2ccc(N)nc2)CCN1c1ccc(C(O)(C(F)(F)F)C(F)(F)F)cc1,75

# System: not listed separately
# Test: Oral bioavailability in C57Bl6 mouse at 10 mg/kg
# Assay type: ADME, organism-based
# Settings: in vivo
row,SMILES,bioavailability [%]
1,CC#C[C@H]1CN(S(=O)(=O)c2ccc(N)nc2)CCN1c1ccc(C(O)(C(F)(F)F)C(F)(F)F)cc1,40

# System: not listed separately
# Test: Mean residence time in C57Bl6 mouse at 10 mg/kg, po
# Assay type: ADME, organism-based
# Design: dose 10 mg/kg, route oral
# Settings: in vivo
# Method in brief: (§2)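 Oral PK at 10 mg/kg in 1% Tween 80, 2% HPMC, 97% water, […]; mean residence time from plasma profile.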
row,SMILES,MRT [h]
1,CC#C[C@H]1CN(S(=O)(=O)c2ccc(N)nc2)CCN1c1ccc(C(O)(C(F)(F)F)C(F)(F)F)cc1,9.2

# System: not listed separately
# Test: Intrinsic clearance in human liver microsomes at 1 uM after 30 mins in presence of NADPH
# Assay type: ADME
# Settings: read-out: CLH
row,SMILES,microsomal CLint at 1 µM [µL/min/mg]
1,C[C@H]1COCCN1C[C@H]1CN(S(=O)(=O)c2cccs2)CCN1c1ccc(C(C)(O)C(F)(F)F)cc1 (mixture of isomers),451
2,CC(O)(c1ccc(N2CCN(S(=O)(=O)c3cccs3)C[C@@H]2CN2C3CCC2COC3)cc1)C(F)(F)F (mixture of isomers),320
3,CC(O)(c1ccc(N2CCN(S(=O)(=O)c3cccs3)C[C@@H]2CN2[C@H]3COC[C@H]2[C@@H](O)C3)cc1)C(F)(F)F (mixture of isomers),125
4,CC(O)(c1ccc(N2CCN(S(=O)(=O)c3cccs3)C[C@@H]2CN2CC3(COC3)C2)cc1)C(F)(F)F (mixture of isomers),83

# System: not listed separately
# Test: Volume of distribution at steady state in C57Bl6 mouse at 2 mg/kg, iv
# Assay type: ADME, organism-based
# Design: dose 2 mg/kg, route intravenous
# Settings: in vivo, read-out: Vdss
# Method in brief: as §1
row,SMILES,Vd [L/kg]
1,CC#C[C@H]1CN(S(=O)(=O)c2ccc(N)nc2)CCN1c1ccc(C(O)(C(F)(F)F)C(F)(F)F)cc1,1.1

# System: Mus musculus
# Test: Unbound maximum concentration in C57Bl6 mouse at 10 mg/kg, po
# Assay type: ADME, organism-based
# Design: dose 10 mg/kg, route oral
# Settings: in vivo
row,SMILES,fCmax [µM]
1,CC#C[C@H]1CN(S(=O)(=O)c2ccc(N)nc2)CCN1c1ccc(C(O)(C(F)(F)F)C(F)(F)F)cc1,0.068

# System: not listed separately
# Test: Mean residence time in rat at 10 mg/kg, po
# Assay type: ADME, organism-based
# Design: dose 10 mg/kg, route oral
# Settings: in vivo
# Method in brief: as §2
row,SMILES,MRT [h]
1,CC#C[C@H]1CN(S(=O)(=O)c2ccc(N)nc2)CCN1c1ccc(C(O)(C(F)(F)F)C(F)(F)F)cc1,6.2

# System: Mus musculus
# Test: Antidiabetic activity in insulin-resistant db/db mouse assessed as reduction of fed blood glucose level at 100 mg/kg, po measured at 6 hrs relative to vehicle-treated control
# Assay type: functional
# Design: scale not given: the % may be the effect or the level left
# Settings: not given
row,SMILES,Activity [%]
1,CC#C[C@H]1CN(S(=O)(=O)c2ccc(N)nc2)CCN1c1ccc(C(O)(C(F)(F)F)C(F)(F)F)cc1,60

# From ChEMBL document CHEMBL3112561, “Small molecule disruptors of the glucokinase-glucokinase regulatory protein interaction: 2. Leveraging structure-based drug design to identify analogues with improved pharmacokinetic profiles” (J Med Chem, 2014)
